Assay outcomes: PubChem BioAssay, several laboratories
Most compounds without a hit are left out; they make up all but 2.3% or so of the library.
TRPC6 act: mouse TRPC6 channel activators, primary screen, cell-based, HEK293, membrane potential dye. Short transient receptor potential channel 6 (Mus musculus), Q61143. HEK293-TRPC6 membrane potential dye fluorescence; hits give high values. B-score at 10 µM. AID 2550, 2010. hit rate 0.13% among 310,000;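 active = B-score of the integrated fluorescence ratio above library mean plus 3 SD, and starting fluorescence ratio within library mean plus 5 SD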;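 also: higher score means more depolarization so channel activation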
TRPC4 PAM: positive allosteric modulators of TRPC4, primary screen, cell-based, mouse TRPC4beta, HEK293 mu-opioid, Fluo-4 calcium | hit rate 0.42% among 310,000 | AID 2227, 2009 | Short transient receptor potential channel 4 (Mus musculus), Q9QUQ5 | B-score at 10 µM | DAMGO EC20, Fluo-4 Ca2+ flux; hits give high values;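 active = B-score of calcium response area above 5 SD of library B-scores, with initial fluorescence ratio within 5 SD of library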;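 also: B-score of integrated fluorescence ratio over time as area under calcium response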
Target sequence (Q9QUQ5 whole entry, looked up): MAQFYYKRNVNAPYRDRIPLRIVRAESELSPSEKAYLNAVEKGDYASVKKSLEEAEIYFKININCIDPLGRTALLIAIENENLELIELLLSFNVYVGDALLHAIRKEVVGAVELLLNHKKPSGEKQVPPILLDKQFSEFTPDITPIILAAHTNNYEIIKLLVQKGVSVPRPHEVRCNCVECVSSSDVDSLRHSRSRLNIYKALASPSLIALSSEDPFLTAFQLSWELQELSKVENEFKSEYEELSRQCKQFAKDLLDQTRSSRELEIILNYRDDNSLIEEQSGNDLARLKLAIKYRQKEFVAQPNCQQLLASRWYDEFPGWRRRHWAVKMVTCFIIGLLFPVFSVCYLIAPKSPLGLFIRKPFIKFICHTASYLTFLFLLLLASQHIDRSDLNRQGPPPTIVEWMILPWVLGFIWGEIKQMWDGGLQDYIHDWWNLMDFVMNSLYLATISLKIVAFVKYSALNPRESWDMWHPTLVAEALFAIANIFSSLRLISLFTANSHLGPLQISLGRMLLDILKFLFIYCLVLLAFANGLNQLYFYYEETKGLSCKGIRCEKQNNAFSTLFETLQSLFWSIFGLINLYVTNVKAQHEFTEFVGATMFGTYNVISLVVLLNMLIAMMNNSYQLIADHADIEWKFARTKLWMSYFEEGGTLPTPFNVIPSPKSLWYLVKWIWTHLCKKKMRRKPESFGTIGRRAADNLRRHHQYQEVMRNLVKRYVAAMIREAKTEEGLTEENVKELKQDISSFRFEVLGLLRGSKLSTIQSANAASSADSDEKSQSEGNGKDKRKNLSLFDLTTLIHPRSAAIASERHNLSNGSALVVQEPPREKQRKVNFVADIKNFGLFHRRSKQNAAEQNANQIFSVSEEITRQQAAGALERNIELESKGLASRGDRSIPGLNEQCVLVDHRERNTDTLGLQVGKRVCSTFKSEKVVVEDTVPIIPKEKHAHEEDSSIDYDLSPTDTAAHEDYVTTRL
TRPC6 inhibitor: mouse TRPC6 channel inhibitors, primary screen, cell-based, HEK293, membrane potential dye; Short transient receptor potential channel 6 (Mus musculus), Q61143; ACh-evoked depolarization; hits give low values; B-score at 10 µM; hit rate 1.1% among 310,000;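 active = B-score under library mean minus 3 SD, initial fluorescence not abnormally high, positive integrated signal ratio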;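 also: B-score derived from integrated fluorescence ratio over the kinetic read; more negative B-score means stronger inhibition of depolarization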
TRPC4 inh: inhibitors of mouse TRPC4 channel, primary screen, Fluo4 calcium, HEK293 TRPC4beta/mu-opioid cells. B-score at 10 µM. AID 2247, 2010. hit rate 0.39% among 300,000. DAMGO-evoked Fluo4 calcium flux; hits give low values. Short transient receptor potential channel 4 (Mus musculus), Q9QUQ5;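 active = B-score over 3 SD under the library average, no early fluorescence shift, positive overall ratio signal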
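Assay system: TRPC4beta/mu-opioid receptor HEK293 cell line; compound dosing: single concentration per test compound; detection: Fluo4 Ca2+ flux fluorescence; evaluation: per-well B score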
TRPC4 act: activators of mouse TRPC4 channel, primary screen, Fluo4 calcium, HEK293 TRPC4beta/mu-opioid cells | Short transient receptor potential channel 4 (Mus musculus), Q9QUQ5 | Fluo4 calcium fluorescence; hits give high values | AID 2237, 2010 | hit rate 0.49% among 310,000 | B-score at 10 µM;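 active = B-score above 5 SD of library B-scores, and initial fluorescence ratio not above library mean plus 5 SD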;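 also: positive B-score marks a calcium rise read as TRPC4 activation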
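Test system: HEK293 cells stably co-expressing mouse TRPC4beta and mu-opioid receptor | Schedule: Fluo4 dye loading 45 min at room temperature, 110 s recording | Measured by: Kinetic Fluo4 calcium fluorescence, 5 s baseline at 1 Hz | Evaluation: B score of integrated ratio | Controls: Buffer (low) and maximal DAMGO (high)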
FID counter: compounds displacing fluorescent DNA intercalator, primary screen, artefact control for HCV NS3 helicase inhibitor project, biochemical, FID fluorescence | DNA fluorescent intercalator displacement | inhibition, % at 7.9 µM | hit rate 0.17% among 290,000; in the data active = inhibition above about 37%;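 also: 0% = vehicle and 100% = reference compound; higher means more ethidium bromide displaced from hairpin DNA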
TRPC4 spec 2: mouse TRPC4 off-target activity of TRPC6 inhibitors, second screen; AID 2776; inhibition, % at 10 µM; shares compounds with TRPC6 inhibitor; hit rate 42% among 920; HEK293 TRPC4/MOR, membrane potential dye fluorescence; channel activated by saturating DAMGO dose;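 active = compounds whose fluorescence signal differed from control wells by over 3 SD, either direction, in both duplicate plates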
TRPC4 spec: mouse TRPC4 modulation by TRPC6 hits, confirmation, selectivity assay for TRPC6 inhibitor project, cell-based, HEK293 TRPC4/mu-opioid, membrane potential dye; membrane potential fluorescence; AID 2777, 2010; shares compounds with TRPC6 inhibitor; hit rate 61% among 920; activity change, negative = inhibition, % at 10 µM;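 active = rise or fall in signal beyond 3 SD of buffer-only wells in both replicate plates, either sign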;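 also: integrated kinetic ratio of fluorescence range over baseline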
HEK293 MPD ctr 2-1: nonspecific membrane potential effects, parental HEK293, confirmation, counter-screen for TRPC6 inhibitor project, cell-based, second counter screen; shares compounds with TRPC6 inhibitor; parental HEK293 membrane potential dye fluorescence; maximal acetylcholine challenge after compound addition; signal change vs control, % at 10 µM; hit rate 31% among 920;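 active = membrane potential signal moving either way by over 3 SD of the maximum-effect control, in both duplicate plates, meaning non-specific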
HEK293 MPD ctr-1: membrane potential modulation in parental HEK293, confirmation, counter-screen for TRPC6 inhibitor project, cell-based | shares compounds with TRPC6 inhibitor | parental HEK293 membrane potential dye fluorescence | membrane potential signal change, % at 10 µM | hit rate 60% among 920 | AID 2780, 2010;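 active = membrane potential signal shifting up or down by more than 3 SD of buffer-only wells, on both duplicate plates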
HEK293 MPD ctr-2: parental HEK293 membrane potential modulation, confirmation, counter-screen for TRPC6 modulator project, cell-based; shares compounds with TRPC6 inhibitor; membrane potential dye fluorescence; membrane potential signal change, % at 10 µM; hit rate 51% among 2,400;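 active = membrane potential signal moves up or down beyond 5 SD from buffer-only wells, on both duplicate plates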
HEK293 MPD ctr 2-2: second counter-screen for TRPC6 modulators: effect in parental HEK293 cells; hit rate 14% among 2,400; inhibition, % at 10 µM; membrane potential dye fluorescence; after compound, maximal acetylcholine stimulation; AID 488926; shares compounds with TRPC6 inhibitor;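 active = membrane potential signal drops by more than 5 SD from the mean control signal, in both duplicate plates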;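 also: plate controls were acetylcholine ECmax control wells for no effect and buffer only wells for full effect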
TRPC4/MOR mod: TRPC4 modulation by TRPC6 hit compounds, confirmation, selectivity assay for TRPC6 modulator project, cell-based, HEK293 TRPC4/mu-opioid, membrane potential dye, mouse. shares compounds with TRPC6 inhibitor. membrane potential fluorescence. percent change from control (negative = decrease, positive = increase), % at 10 µM. hit rate 69% among 2,400;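 active = membrane potential signal moved up or down beyond 5 SD of buffer control wells, in both duplicate plates, actives on both sides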;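 also: plate controls were assay buffer wells for no effect and DAMGO maximal-effect wells for full effect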
TRPC4 ctr inh 2: second check of whether TRPC6 modulators also affect mouse TRPC4 | shares compounds with TRPC6 inhibitor | HEK293 TRPC4/mu-opioid, membrane potential dye fluorescence; stimulated with maximal-effect DAMGO | inhibition, % at 10 µM | hit rate 55% among 2,400 | AID 488928;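 active = drop in membrane potential signal beyond 5 SD of the control wells in both duplicate plates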;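 also: TRPC4 counter screen for TRPC6 hits run under conditions tuned for TRPC6 not TRPC4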
TRPC6 inh conf: mouse TRPC6 channel inhibitors, confirmation, HEK293 cells, membrane potential dye, duplicate; shares compounds with TRPC6 inhibitor; ACh-evoked depolarization; hit rate 43% among 3,300; inhibition, % at 10 µM;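 active = fluorescence ratio falls more than 5 SD below the full-stimulation control mean, in both duplicate runs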;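 also: integrated fluorescence ratio of peak minus minimum over baseline after agonist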
TRPC6 act confirm: mouse TRPC6 channel activators, confirmation, HEK293 cells, membrane potential dye, duplicate; activation, % at 10 µM; hit rate 11% among 2,800; HEK293-TRPC6 membrane potential dye fluorescence, FDSS; AID 488961, 2010; shares compounds with TRPC6 inhibitor;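 active = ratio signal rise beyond 5 SD above unstimulated control wells' mean, seen in both duplicate runs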;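 also: plate controls were buffer EC0 wells for no effect and acetylcholine ECmax response for full effect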
An asterisk follows results filed as active; i = inactive; . = not tested or not shown.

SMILES	TRPC6 act	TRPC4 PAM	TRPC6 inhibitor	TRPC4 inh	TRPC4 act	FID counter	HEK293 MPD ctr-2	HEK293 MPD ctr 2-2	TRPC4/MOR mod	TRPC4 ctr inh 2	TRPC6 inh conf	TRPC6 act confirm	others
CCCc1cc(=O)oc2cc(C)cc(OCC(=O)N3CCC(C(=O)O)CC3)c12	i	i	i	i	i	-30	.	.	.	.	.	.
Cc1ccc(-c2nnc(CSc3nc(C(C)C)nc4sc(C)c(C)c34)o2)cc1	i	i	-5.5*	i	i	-2	i	i	i	i	i	i
CC(C)C(C)NC(=O)COC(=O)C1CCN(S(=O)(=O)c2ccc3c(c2)OCCO3)CC1 (configuration not stated)	i	i	-6.4*	i	i	.	i	i	7.0%*	i	i	i
CCOC(=O)c1c(CN2CCCCC2)n(C)c2cc(Br)c(O)c(CN(C)C)c12	i	i	-7.1*	i	i	4	-252%*	i	-52%*	58%*	45%*	i
CCCN1CCN(c2nc(-c3cccs3)nc3ccccc23)CC1	i	i	-6.1*	i	i	17	-64%*	i	-15%*	52%*	i	i
COc1ccccc1N1CCN(CC(=O)Nc2nccs2)CC1	i	i	i	i	i	-8	.	.	.	.	.	.
O=C1N/C(=N\S(=O)(=O)c2ccccc2)S/C1=C\c1cc([N+](=O)[O-])ccc1O	27*	i	i	i	i	3	249%*	i	46%*	i	i	160%*
C=CCN1C(=O)N(c2ccc(Cl)cc2)C(=O)C1CC(=O)Nc1ccc(F)cc1 (configuration not stated)	i	i	-5.8*	i	i	4	-66%*	i	-16%*	i	i	i
OCCNc1nc(Nc2ccccc2)nc2ccccc12	i	i	-9.6*	i	i	15	.	.	.	.	69%*	i	TRPC4 spec 2=32%*;TRPC4 spec=-22%*;HEK293 MPD ctr 2-1=i;HEK293 MPD ctr-1=-224%*
CC(C)Sc1nc2c(c(=O)[nH]c(=O)n2C)n1CC(O)COc1ccccc1 (configuration not stated)	i	i	-5.8*	i	i	-20	i	i	10%*	i	66%*	i
O=C(O)Cn1c(=O)n(Cc2ccccc2)c2ccccc21	i	i	i	i	i	-4	.	.	.	.	.	.
COc1ccccc1CNC(=O)C1CC2Cn3c(nc4cc(C)c(C)cc43)C2N1C (configuration not stated)	i	i	i	i	i	.	.	.	.	.	.	.
Cc1ccc(Nc2n[nH]c(C)c2[N+](=O)[O-])cc1	i	i	i	i	i	6	.	.	.	.	.	.
CCN1C(=O)/C(=C\C=C\c2ccccc2[N+](=O)[O-])SC1=S	.	.	.	.	.	5	.	.	.	.	.	.
CCOC(=O)c1c(NC(=O)c2ccco2)sc2c1CCCCC2	i	i	i	i	i	-1	.	.	.	.	.	.
COc1ccc(-c2csc3nc(C)nc(N4CCN(C(C)=O)CC4)c23)cc1OC	i	i	i	i	i	-41	.	.	.	.	.	.
c1cc2c3c(cccc3c1)C(N1CCCCCC1)=N2	i	i	-12*	i	i	13	-208%*	i	-46%*	68%*	i	i
CC(C)C(NC(=O)c1c(F)cccc1F)C(=O)NCC(c1ccccc1)N(C)C (configuration not stated)	i	i	-5.1*	i	i	4	i	i	55%*	58%*	i	.
CCN(CC)CCCNc1nc(SC)nc2sc3c(c12)CCN(C)C3	i	i	i	i	i	17	.	.	.	.	.	.
Cc1ccc(CNC(=O)c2cc3c(=O)n4ccccc4nc3n(CC3CCCO3)c2=N)cc1 (configuration not stated)	i	11*	-6.2*	i	i	1	i	i	-36%*	52%*	64%*	i
